Compounds with a hit are over-represented: about 3.1% of the library has one in this group of screens.
KCNQ1 act – human KCNQ1 channel potentiation or activation. P51787. CHO-K1 KCNQ1, thallium flux FluxOR fluorescence; hits give high values. B-score at 10 µM. 310,000 tested, 0.35% active;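 active = fluorescence ratio B-score, a plate-corrected score, at least three library SD, with initial intensity B-score within 5 SD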
Target sequence (P51787 whole entry, looked up): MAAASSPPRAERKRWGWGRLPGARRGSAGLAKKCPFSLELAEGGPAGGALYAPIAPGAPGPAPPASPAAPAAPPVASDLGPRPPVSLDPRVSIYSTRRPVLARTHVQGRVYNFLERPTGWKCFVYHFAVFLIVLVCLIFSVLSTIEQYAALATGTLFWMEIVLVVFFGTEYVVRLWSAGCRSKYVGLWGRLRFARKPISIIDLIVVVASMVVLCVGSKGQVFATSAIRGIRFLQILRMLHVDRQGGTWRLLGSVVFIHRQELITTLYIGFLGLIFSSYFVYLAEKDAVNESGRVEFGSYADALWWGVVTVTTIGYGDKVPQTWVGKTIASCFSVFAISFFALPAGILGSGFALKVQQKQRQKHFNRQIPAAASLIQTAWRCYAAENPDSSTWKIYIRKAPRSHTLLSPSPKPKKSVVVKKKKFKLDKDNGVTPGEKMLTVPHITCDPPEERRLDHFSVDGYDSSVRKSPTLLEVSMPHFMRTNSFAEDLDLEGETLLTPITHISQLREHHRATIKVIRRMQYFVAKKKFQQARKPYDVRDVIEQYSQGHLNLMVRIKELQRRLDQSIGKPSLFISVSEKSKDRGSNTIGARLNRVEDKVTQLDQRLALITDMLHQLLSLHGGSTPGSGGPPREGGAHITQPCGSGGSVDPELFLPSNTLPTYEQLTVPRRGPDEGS
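System: CHO-K1 cells stably expressing KCNQ1 / Medium: assay buffer for compound exposure, DMSO matched across wells / Reagent: thallium- and potassium-containing depolarizing buffer / Compound: one concentration, matched DMSO / Incubation: 20 min compound pretreatment at room temperature / Measured by: kinetic FluxOR fluorescence, 10 s baseline plus 110 s post-stimulus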
KCNK3 block – human KCNK3 channel inhibition, primary screen | CHO-KCNK3 thallium flux, FluxOR fluorescence; hits give low values | B-score at 10 µM | 340,000 tested, 0.84% active | AID 602410;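 active = B-score under library mean minus 4 SD, starting fluorescence ratio at most library mean plus 5 SD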;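 also: more negative B-score means stronger inhibition of thallium flux through KCNK3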
hERG rescue – compounds protecting human hERG from proarrhythmic drug block | CHO-hERG, FluxOR thallium flux, dofetilide IC70 present | activation (rescue from dofetilide block), less the hit threshold, % at 10 µM | 310,000 tested, 0.51% active | AID 1511;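 active = activation above the mean of controls blocked by dofetilide plus 5 SD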;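 also: thallium influx through hERG after potassium depolarization seen as dye fluorescence rise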
KCNK9 inh – blocks the human KCNK9 two-pore domain potassium channel; AID 488922; 310,000 tested, 1.2% active; HEK293 KCNK9, FluxOR thallium flux fluorescence; hits give low values; Q9NPC2; B-score at 10 µM;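 active = ratio B-score over 3 SD below the library mean, with starting fluorescence within 5 SD of its mean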;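 also: negative B-score means less thallium flux so channel inhibition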
KCNQ1 inh – blocks the human KCNQ1 potassium channel. P51787. CHO-K1 KCNQ1, FluxOR thallium flux fluorescence; hits give high values. B-score at 10 µM. 310,000 tested, 1.3% active. AID 2642;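 active = compounds whose thallium flux B-score, printed positive for inhibition, exceeds three library SD while starting fluorescence stays within three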;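 also: channel opened by potassium depolarization with thallium stimulus after 20 min compound exposure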
KCNK3 inh conf – human KCNK3 channel inhibition, confirmation assay; shares compounds with KCNK3 block; CHO-KCNK3 thallium flux, FluxOR fluorescence; 0% buffer, 100% carvedilol maximal block; ratio percent of control, % at 10 µM; 2,400 tested, 99% active; AID 651638;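 active = ratio percent of control, averaged over triplicates, above buffer control mean plus 5 SD, cut at about 64% in these data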;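 also: ratio is the fluorescence rise from min to max over baseline after thallium stimulus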
KCNK3 noninduced – counter-screen for KCNK3 inhibitors: effect in non-induced cells; shares compounds with KCNK3 block; non-induced KCNK3 parental cells, FluxOR thallium flux; hits give low values; thallium flux ratio (lower = more inhibition) at 10 µM; 2,400 tested, 40% active; AID 651747;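 active = thallium flux ratio, averaged over three wells, more than 5 SD below the buffer control mean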;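 also: host cells are CHO cells without KCNK3 induction; ratio is peak minus trough fluorescence over baseline then normalized to buffer controls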
Starred values were filed as active, the others as inactive; i = inactive; / = not tested or not shown.

SMILES | KCNQ1 act | KCNK3 block | hERG rescue | KCNK9 inh | KCNQ1 inh | KCNK3 inh conf | KCNK3 noninduced
Cc1cc(C(=O)CN2C(=O)c3cccc(N)c3C2=O)c(C)n1Cc1cccs1 | i | -11* | -7 | i | i | 121* | i
CCCN1CCc2c(sc(NC(=O)c3ccc(S(=O)(=O)N4CCN(C(=O)OCC)CC4)cc3)c2C(N)=O)C1 | i | -11* | -20 | i | 6* | 125* | 0.093*
C/C(=N\NC(=O)c1nn(C)c(C)c1Br)c1ccc(NC(=O)c2ccc(C)s2)cc1 | i | -8.8* | -6 | i | i | 101* | i
COc1cccc(NC(=O)CN(C)C(=O)c2cc(-c3cccc(Br)c3)nc3ccccc23)c1 | i | -14* | -17 | i | i | 128* | i
COc1ccc(CN2C(=O)c3cccc4cccc2c34)cc1F | i | -9.3* | -9 | i | i | 90* | i
CC1=C(C(=O)Nc2cccc(C(=O)NCc3ccccc3C)c2)SCCO1 | i | -8.8* | -11 | -6.6* | i | 100* | i
C(=C/c1nccc2c1[nH]c1ccccc12)/c1ccc2c(c1)OCO2 | i | -11* | -13 | i | i | 99* | i
Clc1ccccc1OCc1nc(-c2ccc(Br)o2)no1 | i | -10* | -11 | i | i | 112* | i
O=C(c1ccc2c(c1)OCO2)C1CCCN(Cc2cc(F)ccc2-n2cccn2)C1 (centres undefined) | i | i | -16 | i | i | / | /
Cn1c(=Nc2ccccc2)sc2ccccc21 | i | i | 0 | i | i | / | /
Cc1oc(-c2cccc3ccccc23)nc1CN1CCN(c2ncnc3ccccc23)CC1 | i | -9.7* | -16 | i | i | 112* | i
CCN1/C(=C/C=C/C=C/C=C/c2sc3ccccc3[n+]2CC)Sc2ccccc21 | i | i | -33 | i | i | / | /
CN(C(=O)c1cccc(NC(=O)Cc2ccc(NC(=O)C3CCN(C(=O)C4CCC4)CC3)cc2)c1)C1CCCCC1 | / | i | / | / | / | / | /
CCn1c(NCc2cc(Br)ccc2NS(=O)(=O)c2ccc(C)cc2)nc2ccccc21 | i | -11* | -9 | i | 6* | 120* | i
COC(=O)c1ccccc1NC(=O)/C=C/C(=O)O | i | i | 0 | i | i | / | /
Cc1cc(O)c(C(C)C)cc1NC(=O)Nc1cccc2ccccc12 | i | i | -14 | i | i | / | /
O=C(CNC(=O)OCc1ccccc1)NCC(=O)Oc1ccc([N+](=O)[O-])cc1 | / | i | / | / | / | / | /
Cc1ccc(S(=O)(=O)NCCC2=CCCCC2)cc1 | / | i | / | / | / | / | /
Cc1ccc(C(=O)OCC(=O)Nc2ccc3c(c2)OCO3)c(O)c1 | / | i | / | / | / | / | /
COc1ccc(C(O)c2nc3ccccc3n2C(C)C)cc1 (centres undefined) | i | i | -8 | i | i | / | /
CC1=C(C(=O)OC(C)C)C(c2ccc(C)o2)C(C(=O)OC(C)C)=C(C)N1 | i | -9.4* | -11 | i | i | 113* | 0.14*
COC(=O)c1cc(NC2c3ccccc3C(=O)N2c2cccnc2)cc(C(=O)OC)c1 (centres undefined) | i | -9* | -16 | i | i | 119* | 0.15*
O=C(Nc1cccc(NC(=O)c2cccnc2)c1)c1ccccc1 | i | -9.1* | 0 | i | i | 96* | i
O=C(Nc1ccc(N2CCOCC2)cc1)c1ccc(Cl)nc1 | i | i | -3 | i | i | / | /
Cn1c(-c2c(N)n(CCc3ccccc3)c3nc4ccccc4nc23)nc2ccccc21 | i | -8.8* | -19 | -7.8* | 13* | 158* | 0.1*
SMILES | KCNQ1 act | KCNK3 block | hERG rescue | KCNK9 inh | KCNQ1 inh | KCNK3 inh conf | KCNK3 noninduced
COc1ccc(C2c3cc(OC)c(OC)cc3CCN2C(=O)c2cccc([N+](=O)[O-])c2)cc1OC (centres undefined) | i | i | -4 | i | i | / | /
CCOC(=O)/C(C#N)=C/c1cc2ccccc2nc1N1CCCCC1 | i | -9.5* | -9 | -7.3* | 12* | 0 | i
O=C(OCC#CCSc1nc2ccccc2o1)c1cc2ccccc2o1 | i | -11* | -9 | i | i | 105* | 0.15*
CSc1ccc(C2Nc3cccc4cccc(c34)N2)cc1 | i | -8.8* | -11 | i | 6* | 112* | i
CCc1c(-c2ccccc2)nc2nc(C)c(C)nn12 | i | -8.9* | -8 | i | i | 104* | 0.14*
Cn1cc([C@@H]2C[C@H]3CN(Cc4cccc(Cl)c4)C(=O)[C@]34CCCN24)c(-c2ccccc2)n1 | i | -9.7* | -6 | -7.3* | i | 100* | i
Cc1ccc(NC(=O)CN2C(=O)NC(C)(C3CC3)C2=O)cc1S(=O)(=O)N1CCCCC1 (centres undefined) | / | i | / | / | / | / | /
CCCN1C(=O)c2cc(C(=O)NC3CCCCCC3)ccc2C1O (centres undefined) | i | -18* | 2 | i | i | 82* | i
COc1ccc2ccccc2c1CN1CCN(C(=O)c2ccco2)CC1 | i | -11* | -1 | i | i | 90* | i
CCN(C(=S)Nc1cccc(C)c1)c1ccccc1 | i | i | -5 | i | i | / | /
COc1ccc(CN2CCN(c3nc4ccccc4s3)CC2)cc1 | i | i | -10 | i | i | / | /
CCc1cc2c(CN3CCN(Cc4ccccc4)CC3)cc(=O)oc2cc1O | i | i | -6 | i | i | / | /
O=C1NC(=Nc2ccccc2)S/C1=C/c1cccnc1 | i | -11* | -8 | i | i | 90* | i
COc1ccc(O)c(C(=O)C2c3ccccc3C(=O)N2c2ccc(C)cc2)c1 (centres undefined) | i | -11* | -9 | i | i | 133* | 0.14*
CCc1cc2c(=O)oc(-c3ccc(Br)cc3)nc2s1 | i | i | -4 | i | i | / | /
Cc1nc(N2CCC(C)CC2)c2oc3ccccc3c2n1 | i | i | -11 | i | i | / | /
CCCS(=O)(=O)c1c(S(=O)(=O)CCC)c2c(C)cccn2c1C(N)=O | i | i | -2 | i | i | / | /
Cc1cccc2c1-c1sc(C(=O)N3CCCCC3)cc1CO2 | i | -12* | -6 | i | i | 90* | i
CC(C)(C)NC(=O)C(c1ccc(F)cc1)N(C(=O)CCC(=O)Nc1ccccn1)C1CCCC1 (centres undefined) | i | i | -7 | i | i | / | /

From PubChem BioAssay
